# The full list was thinned out, with hits kept by preference.
# Ecoli tolC = blocks growth of E. coli BW25113 tolC mutant | OD615 | growth inhibition, % at 10 µM (by protocol) | 2.2% of 65,000 active;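 active means growth inhibition at or above a cutoff equal to the mean over every tested compound plus 3 SD, cut at about 60% in these data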;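 further: growth measured after 20 h incubation at 37 °C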
#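 Test system: E. coli BW25113 ΔtolC::kan bacteria | Medium: Kanamycin-containing LB broth (50 µg/mL) | Dosing: One dose of 10 µM final | Times: 20 h incubation with compound, 37 °C | Detection: Optical density read at 615 nm | Read-out basis: Percent growth inhibition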
# Mac1 fbg enh = CD11b/CD18-fibrinogen binding enhancement; P05107+P11215; K562 CD11b/CD18 adhesion to fibrinogen, ATPlite luminescence; activation, % at 10 µM; 0.07% of 93,000 active;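 active means 10 µM primary screen giving 50% or more activity, confirmed by 40% or more on retest at that dose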
# Target sequence (P05107 whole entry, looked up, other chains not shown): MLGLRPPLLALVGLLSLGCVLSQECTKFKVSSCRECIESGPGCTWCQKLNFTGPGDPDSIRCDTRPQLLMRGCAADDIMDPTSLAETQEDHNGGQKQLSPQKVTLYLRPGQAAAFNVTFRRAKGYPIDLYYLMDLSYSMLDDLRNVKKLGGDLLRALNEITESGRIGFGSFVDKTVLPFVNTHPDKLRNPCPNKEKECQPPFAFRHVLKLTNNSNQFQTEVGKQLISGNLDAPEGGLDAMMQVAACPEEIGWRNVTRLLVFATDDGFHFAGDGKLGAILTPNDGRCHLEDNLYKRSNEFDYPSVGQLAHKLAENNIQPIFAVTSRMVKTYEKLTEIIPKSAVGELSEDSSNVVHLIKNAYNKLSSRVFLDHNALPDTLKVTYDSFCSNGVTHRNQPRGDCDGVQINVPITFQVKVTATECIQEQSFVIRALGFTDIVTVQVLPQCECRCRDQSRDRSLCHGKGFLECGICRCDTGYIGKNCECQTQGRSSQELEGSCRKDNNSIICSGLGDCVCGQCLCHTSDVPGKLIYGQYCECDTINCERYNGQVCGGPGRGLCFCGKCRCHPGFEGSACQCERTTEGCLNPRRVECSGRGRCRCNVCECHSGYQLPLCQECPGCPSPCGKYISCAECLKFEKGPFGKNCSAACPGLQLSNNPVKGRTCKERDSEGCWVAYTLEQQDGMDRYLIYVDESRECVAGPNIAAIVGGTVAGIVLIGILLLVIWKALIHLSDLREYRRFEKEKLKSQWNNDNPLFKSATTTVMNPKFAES
# E coli WT exp = growth inhibitors of E. coli BW25113 wild type | OD600 absorbance | growth inhibition, % at 100 µM | 0.15% of 98,000 active;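 active means growth inhibition above about 50% at one test dose, limit read from the data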;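 further: growth measured after 20 h incubation at 37 °C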
# Mac1 fbg inh = inhibitors of human CD11b/CD18 binding to fibrinogen. P05107+P11215. K562 CD11b/CD18 adhesion to fibrinogen, ATPlite luminescence; Mn2+ added to activate the integrin. inhibition, % at 10 µM. 0.54% of 93,000 active. AID 1497;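 active means primary inhibition of 50% or more at 10 µM, then 40% or more on retest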
# * hit, by the source's call; . = no result shown.
SMILES,Ecoli tolC,Mac1 fbg enh,E coli WT exp,Mac1 fbg inh
COc1ccc(-c2cc(C(=O)N3CCc4ccccc4C3)no2)cc1OC,75*,3,-24,-22
O=C(Nc1ccc(F)cc1)c1ccc(CSc2ccccc2)o1,.,-10,.,97*
CCOc1ccc(S(=O)(=O)n2cnc3cc(C)c(C)cc32)cc1,42,-5,-4,52
CCN(c1ccccc1)c1ncnc2c1cnn2-c1ccccc1,100*,4,-2,-1
CCOc1ccc(/C=N/n2c(SC)nnc2-c2ccccc2)cc1OCC,.,.,-9,.
Cc1sc2ncnc(N3CCN(CCOc4ccc(Cl)cc4)CC3)c2c1C,.,-9,-19,99*
O=C(Nc1ccccc1)Nc1cc(Cl)cc(Cl)c1,.,-4,14,56*
COCc1nnc(NS(=O)(=O)c2ccc(Br)cc2)s1,-7,-6,-6,1
O=C(NC1CCCCC1)c1sc(=S)n2c1[nH]c(=O)c1ccccc12,100*,-10,-11,105*
Cc1cc(C)cc(NCCC#N)c1,.,4,.,-6
Cc1ccccc1Cn1c(C(=O)OC(C)C)cc2c1ccn2C,.,.,6,.
CCn1cc(C(=O)OCc2ccccc2)c(=O)c2ccc(C)nc21,56,0,31,-12
COc1cc2c3c(c1)C1(C(=O)N3C(C)(C)C=C2C)C(C#N)=C(N)Oc2cc(O)ccc21 (stereo unspecified),65*,-4,7,-5
CCc1ccc(NC(=O)CSc2nnc(Cc3cccn3C)n2-c2ccc(F)cc2)cc1,66*,1,-15,-2
CC1=C(C(=O)OC(C)C)C(c2c[nH]c3ccccc23)n2ncnc2N1 (stereo unspecified),99*,-9,-4,4
Oc1[nH]c2c(Cl)cc(Cl)cc2c1N=NC(=S)NCC1CCCO1 (stereo unspecified),.,11,.,28
O=C(Nc1ccc(Cl)c(Cl)c1)OCc1cccnc1,92*,.,21,.
Cc1ccc(OCC(O)Cn2c(=N)n(Cc3ccccc3)c3ccccc32)cc1 (stereo unspecified),.,0,29,22
O=C1CCCc2nc3nc4ccccc4n3cc21,93*,-9,46,3
O=C(Nc1ccc(Cl)c(C(F)(F)F)c1)c1ccco1,98*,-3,30,17
S=c1[nH]nc(C2CCCCC2)n1/N=C/c1ccc(Br)s1,.,-1,-8,6
CC(C)(C)c1ccc(-c2nnc(SCCC#N)n2C2CCCC2)cc1,61*,-3,-10,26
COc1ccc(NC(=O)N2c3ccccc3CC2C)cc1OC (stereo unspecified),-4,2,0,-10
CN(Cc1ccccc1)c1ncnc2c1cnn2-c1ccccc1,92*,-4,-15,38
COc1ccccc1NC(=O)c1ccc(Cl)c(S(=O)(=O)N2CCOCC2)c1,4,-3,2,2
SMILES,Ecoli tolC,Mac1 fbg enh,E coli WT exp,Mac1 fbg inh
COc1ccc(CCNc2nc(-c3cccnc3)cs2)cc1OC,.,.,-1,.
Cc1nn(-c2ccc(Cl)cc2)c2[nH]c(=O)c(CNCc3ccc4c(c3)OCO4)cc12,45,1,3,-2
COC(=O)c1cc(NC(=O)c2ccc(Cn3cc(Cl)cn3)o2)cc(C(=O)OC)c1,29,76,-7,-3
Cc1c(C(=O)OCCOc2ccccc2)[nH]c2c1C(=O)CCC2,63*,-1,-8,25
O=C(Nc1ccc(S(=O)(=O)N2CCCCC2)cc1)c1ccccc1Cl,.,-2,-13,18
CC/C(=N\OC(=O)c1ccc(OC(C)C)cc1)c1ccc(C)cc1,.,-7,-8,80*
CCn1c(=O)c2cc(C(=O)N3CCN(C(=O)c4ccco4)CC3)sc2c2ccccc21,98*,.,.,.
Cc1ccc(Nc2nnc(SCC(=O)Nc3ccc(S(=O)(=O)N4CCOCC4)cc3)s2)cc1,.,-2,-7,52*
CC(/C=C1\SC(=S)N(CCCC(=O)Nc2ccc(C(=O)O)c(O)c2)C1=O)=C\c1ccccc1,.,86*,.,3
Cc1ccc(Cl)cc1N1CCN(C(=O)CCS(=O)(=O)c2cccc3nonc23)CC1,61*,3,.,12
CC(N)c1ccc(Cl)cc1Cl (stereo unspecified),.,-1,.,-5
COC(=O)c1ccc(C2c3c(n[nH]c3C)C(=O)N2c2ccc(C)cc2)cc1 (stereo unspecified),75*,3,4,-4
Cc1cc(N2CCOCC2)nc(-c2ccccc2O)n1,.,7,.,-18
O=C(O)CC(NC(=O)C1c2ccccc2Oc2ccccc21)c1ccc(Cl)cc1 (stereo unspecified),.,0,.,19
Cc1ccc(-c2noc(CCC(=O)N3CCCc4ccccc43)n2)cc1,92*,-3,3,5
Cc1noc(NS(=O)(=O)c2ccc(NC(=O)COc3ccc(Cl)cc3Cl)cc2)c1C,63*,-4,5,10
O=C(O)c1cccc(CSc2nc(-c3ccc(Cl)cc3)cc(C(F)(F)F)n2)c1,.,-3,7,75*
COc1ccc(N2CCN(Cc3nc(N)nc(Nc4ccc(C)c(Cl)c4)n3)CC2)cc1,32,-1,1,13
CCOC(=O)c1cc2c(ccn2C)n1Cc1ccccc1C,69*,-1,-10,-47
Cc1cc(C)c2[nH]c(=O)c(C(c3nnnn3CC3CCCO3)N3CCCC(C)C3)cc2c1 (stereo unspecified),62*,2,-4,-30
C=C(C)COc1ccc(-c2[nH]ncc2-c2ccccc2)c(O)c1,.,.,26,.
COC(=O)c1ccsc1NC(=O)CN1CCN(c2ccc(F)cc2)CC1,70*,0,-14,7
N#CC1=C(N)Oc2n[nH]c(-c3cccs3)c2C1c1ccco1 (stereo unspecified),-10,-2,9,21
COCCn1c(C)cc(C2=NNC(=Nc3ccccc3)SC2)c1C,.,-3,-7,39
COc1ccc(C(=O)Nc2ccc(S(=O)(=O)N3CCCCC3C)cc2)c(OC)c1OC (stereo unspecified),66*,-2,-12,16
SMILES,Ecoli tolC,Mac1 fbg enh,E coli WT exp,Mac1 fbg inh
NC(=O)[C@H](Cc1cc2ccccc2s1)NC(=O)[C@@H]1CC2(CC(c3cccc(NC(=O)[C@@H]4CCC(=O)N4)c3)=NO2)CN1C(=O)c1ccccc1 (stereo partly specified),.,8,5,-5
O=C(O)CCCCCn1c(O)c(C=C2N=c3ccccc3=N2)sc1=S,.,0,.,69*
CC(C)(C)C1CCc2c(sc(NC(=O)c3cc(C4CC4)on3)c2C#N)C1 (stereo unspecified),2,-5,-6,54*
COc1ccc(-c2cn3c(C)c(C(=O)N4CCCc5ccccc54)sc3n2)cc1,50,.,.,.
CCCc1cc(-c2[nH]ncc2-c2ccc3c(c2)OCCCO3)c(O)cc1O,100*,-1,15,30
Cc1ccc(OCC(=O)Nc2ccccc2N2CCOCC2)c(C)c1,.,.,6,.
CCOc1ccc(CN(C)CC(=O)Nc2ccc([N+](=O)[O-])cc2Cl)cc1,.,6,.,66
Cc1cc(C)n(-c2cc(N3CCN(S(=O)(=O)c4ccc(Cl)cc4)CC3)ccc2[N+](=O)[O-])n1,.,-1,.,-2
Cc1cccc(N2CCN(C(=O)CSCc3c(C)noc3C)CC2)c1C,21,-9,8,99*
